The target of test [1] is T1, KiSS-1 receptor (Homo sapiens, UniProt Q969F8). Description: Agonist activity at GPR54 expressed in CHO cells assessed as intracellular calcium mobilization at 10 nM relative to KP-10. The test is classed as functional, cell-based. In short, it runs like this: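 FLIPR Fluo3 Ca2+ mobilization in CHO/dhfr cells stably expressing GPR54, read over 40 s. Peptide tested at 10 nM (n = 3). Maximum signal expressed as a percentage of the maximum induced by 1 µM KP-10 (n = 3).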
A general note: Calcium flux is commonly read through the fluorescence of an indicator in the cells.

In test [2] the target is T1, KiSS-1 receptor. As to the kind of experiment: Agonist activity at GPR54 expressed in CHO cells assessed as intracellular calcium mobilization. The test is classed as functional, cell-based.
The target in test [3] is T1, KiSS-1 receptor. As to the kind of experiment: Ratio of EC50 of drug for GPR54 to EC50 of KP-10 for GPR54. The test is classed as functional. In a few lines: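 Q calculated as EC50(compound)/EC50(KP-10), with KP-10 run as control on each FLIPR Ca2+ plate (GPR54/CHO cells) to correct for plate-to-plate variation.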

Each structure is given as a SMILES string. Square brackets hold non-standard residues; d marks the D form. Peptide text beside a SMILES is read from it. Trx = NC[C@H]1CC[C@H](C(=O)O)CC1; 4Amb = NCc1ccc(C(=O)O)cc1; 3Abz = Nc1cccc(C(=O)O)c1; 4Abz = Nc1ccc(C(=O)O)cc1; 2Abz = Nc1ccccc1C(=O)O; Ahx = NCCCCCC(=O)O

The EC50 is the midpoint of the concentration-response curve.

T1 sequence (Q969F8 whole entry): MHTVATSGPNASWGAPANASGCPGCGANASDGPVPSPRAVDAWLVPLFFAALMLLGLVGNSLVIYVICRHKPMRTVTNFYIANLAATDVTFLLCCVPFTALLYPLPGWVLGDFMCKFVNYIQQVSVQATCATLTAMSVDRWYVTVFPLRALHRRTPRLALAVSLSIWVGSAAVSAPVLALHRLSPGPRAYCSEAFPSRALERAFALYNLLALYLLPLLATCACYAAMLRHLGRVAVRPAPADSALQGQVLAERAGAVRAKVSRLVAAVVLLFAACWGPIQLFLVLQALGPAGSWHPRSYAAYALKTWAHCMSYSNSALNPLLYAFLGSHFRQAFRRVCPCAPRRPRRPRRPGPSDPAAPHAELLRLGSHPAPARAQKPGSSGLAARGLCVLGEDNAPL

As for `CC(C)C[C@H](NC(=O)CNC(=O)[C@H](Cc1ccccc1)NC(=O)c1ccc(CNCc2ccccn2)cc1)C(=O)N[C@@H](CCCNC(=N)N)C(=O)N[C@@H](Cc1c[nH]c2ccccc12)C(N)=O`, the Activity in test [1] is 89.3%. For the same molecule, the EC50 in test [2] turned out to be 2.7 nM. In addition, the Ratio EC50 in test [3] amounted to 4.5. In the case of `CC(C)C[C@H](NC(=O)CNC(=O)[C@H](Cc1ccccc1)NC(=O)c1ccc(CN)cc1)C(=O)N[C@@H](CCCNC(=N)N)C(=O)N[C@@H](Cc1c[nH]c2ccccc12)C(N)=O` (H-[4Amb]FGLRW-NH2), the Activity in test [1] was 96.5%. In test [2], the EC50 is 3.1 nM. Also, in test [3], the Ratio EC50 was found to be 3.4. On to `CC(C)C[C@H](NC(=O)CNC(=O)[C@H](Cc1ccccc1)NC(=O)c1ccc(O)cc1)C(=O)N[C@@H](CCCNC(=N)N)C(=O)N[C@@H](Cc1c[nH]c2ccccc12)C(N)=O`, for which the Activity in test [1] came out at 94.6%.

Consider `CC(C)C[C@H](NC(=O)CNC(=O)[C@H](Cc1ccccc1)NC(=O)c1cc(O)c(O)c(O)c1)C(=O)N[C@@H](CCCNC(=N)N)C(=O)N[C@@H](Cc1c[nH]c2ccccc12)C(N)=O`, for which, in test [1], the Activity turned out to be 1%.

Consider `CC(C)C[C@H](NC(=O)CNC(=O)[C@H](Cc1ccccc1)NC(=O)c1ccc(CN(Cc2ccccn2)Cc2ccccn2)cc1)C(=O)N[C@@H](CCCNC(=N)N)C(=O)N[C@@H](Cc1c[nH]c2ccccc12)C(N)=O`, for which the Activity in test [1] was found to be 88.9%. In the case of `CC(C)C[C@H](NC(=O)CNC(=O)[C@H](Cc1ccccc1)NC(=O)c1ccc(NC(=N)N)cc1)C(=O)N[C@@H](CCCNC(=N)N)C(=O)N[C@@H](Cc1c[nH]c2ccccc12)C(N)=O`, in test [1], the Activity came out at 91.2%. Further, the EC50 in test [2] came to 1.7 nM. The Ratio EC50 in test [3] was 2.9.

In the case of `CC(C)C[C@H](NC(=O)CNC(=O)[C@H](Cc1ccccc1)NC(=O)c1ccc(Cl)cc1)C(=O)N[C@@H](CCCNC(=N)N)C(=O)N[C@@H](Cc1c[nH]c2ccccc12)C(N)=O`, the Activity in test [1] came out at 91.8%. Turning to `CC(C)C[C@H](NC(=O)CNC(=O)[C@H](Cc1ccccc1)NC(=O)CCCCCN)C(=O)N[C@@H](CCCNC(=N)N)C(=O)N[C@@H](Cc1c[nH]c2ccccc12)C(N)=O` (H-[Ahx]FGLRW-NH2), in test [1], the Activity came to 1.6%. For the molecule `CC(C)C[C@H](NC(=O)CNC(=O)[C@H](Cc1ccccc1)NC(=O)[C@H]1CC[C@H](CN)CC1)C(=O)N[C@@H](CCCNC(=N)N)C(=O)N[C@@H](Cc1c[nH]c2ccccc12)C(N)=O` (H-[Trx]FGLRW-NH2), the Activity in test [1] worked out at 9.9%. In the case of `CC(C)C[C@H](NC(=O)CNC(=O)[C@H](Cc1ccccc1)NC(=O)c1ccccn1)C(=O)N[C@@H](CCCN=C(N)N)C(=O)N[C@@H](Cc1c[nH]c2ccccc12)C(N)=O`, the concentration giving a half-maximal response (EC50) in test [2] was determined as 0.8 nM.

Regarding `CC(C)C[C@H](NC(=O)CNC(=O)[C@H](Cc1ccccc1)NC(=O)c1ccccc1OC(=O)c1ccccc1O)C(=O)N[C@@H](CCCNC(=N)N)C(=O)N[C@@H](Cc1c[nH]c2ccccc12)C(N)=O`, the Activity in test [1] came to 92.1%. Moreover, the EC50 in test [2] stood at 3 nM. Moreover, the Ratio EC50 in test [3] came to 4. As to `CC(C)C[C@H](NC(=O)CNC(=O)[C@H](Cc1ccccc1)NC(=O)c1ccc[nH]1)C(=O)N[C@@H](CCCN=C(N)N)C(=O)N[C@@H](Cc1c[nH]c2ccccc12)C(N)=O`, the half-maximal effective concentration (EC50) in test [2] amounted to 2 nM. For the molecule `CC(C)C[C@H](NC(=O)CNC(=O)[C@H](Cc1ccccc1)NC(=O)c1c[nH]cn1)C(=O)N[C@@H](CCCNC(=N)N)C(=O)N[C@@H](Cc1c[nH]c2ccccc12)C(N)=O`, the Activity in test [1] came out at 88.4%.

`CC(C)C[C@H](NC(=O)CNC(=O)[C@H](Cc1ccccc1)NC(=O)c1cccnc1)C(=O)N[C@@H](CCCNC(=N)N)C(=O)N[C@@H](Cc1c[nH]c2ccccc12)C(N)=O`: the Activity in test [1] was 93.5%. In addition, the EC50 in test [2] is 3 nM. Further, in test [3], the Ratio EC50 was 4.1.

On to `CC(C)C[C@H](NC(=O)CNC(=O)[C@H](Cc1ccccc1)NC(=O)c1cccc(O)c1)C(=O)N[C@@H](CCCNC(=N)N)C(=O)N[C@@H](Cc1c[nH]c2ccccc12)C(N)=O`, for which the Activity in test [1] came to 99.7%. Besides, the EC50 in test [2] amounted to 1.2 nM. In test [3], the Ratio EC50 is 1.6. As for `CC(C)C[C@H](NC(=O)CNC(=O)[C@H](Cc1ccccc1)NC(=O)c1ccncc1)C(=O)N[C@@H](CCCNC(=N)N)C(=O)N[C@@H](Cc1c[nH]c2ccccc12)C(N)=O`, the Activity in test [1] is 102%. Also, in test [2], the EC50 was 1.7 nM. Moreover, in test [3], the Ratio EC50 stood at 2.4.

For the molecule `CC(C)C[C@H](NC(=O)CNC(=O)[C@H](Cc1ccccc1)NC(=O)c1ccc(CNCc2ccccc2)cc1)C(=O)N[C@@H](CCCNC(=N)N)C(=O)N[C@@H](Cc1c[nH]c2ccccc12)C(N)=O`, the Activity in test [1] was 86.5%. Further, the EC50 in test [2] was 3.3 nM. For the same molecule, in test [3], the Ratio EC50 came out at 5.6.

As to `CC(C)C[C@H](NC(=O)CNC(=O)[C@H](Cc1ccccc1)NC(=O)c1ccc[nH]1)C(=O)N[C@@H](CCCNC(=N)N)C(=O)N[C@@H](Cc1c[nH]c2ccccc12)C(N)=O`, the Activity in test [1] worked out at 95.8%. Moreover, in test [3], the Ratio EC50 was determined as 1.7. For `CC(=O)NCc1ccc(C(=O)N[C@@H](Cc2ccccc2)C(=O)NCC(=O)N[C@@H](CC(C)C)C(=O)N[C@@H](CCCNC(=N)N)C(=O)N[C@@H](Cc2c[nH]c3ccccc23)C(N)=O)cc1` (Ac-[4Amb]FGLRW-NH2), the Activity in test [1] was 101%. For the molecule `CC(C)C[C@H](NC(=O)CNC(=O)[C@H](Cc1ccccc1)NC(=O)c1cc(O)c(O)c(O)c1)C(=O)N[C@@H](CCCN=C(N)N)C(=O)N[C@@H](Cc1c[nH]c2ccccc12)C(N)=O`, the EC50 in test [2] was more than 100 nM. `COc1ccc(C(=O)N[C@@H](Cc2ccccc2)C(=O)NCC(=O)N[C@@H](CC(C)C)C(=O)N[C@@H](CCCNC(=N)N)C(=O)N[C@@H](Cc2c[nH]c3ccccc23)C(N)=O)cc1`: in test [1], the Activity turned out to be 104%. The EC50 in test [2] worked out at 1.2 nM. Also, in test [3], the Ratio EC50 was 1.6. On to `CC(C)C[C@H](NC(=O)CNC(=O)[C@H](Cc1ccccc1)NC(=O)c1cccc(N)c1)C(=O)N[C@@H](CCCNC(=N)N)C(=O)N[C@@H](Cc1c[nH]c2ccccc12)C(N)=O` (H-[3Abz]FGLRW-NH2), for which the Activity in test [1] was 88.5%. In addition, the EC50 in test [2] worked out at 4.7 nM. In test [3], the Ratio EC50 worked out at 4.2. For the molecule `CC(C)C[C@H](NC(=O)CNC(=O)[C@H](Cc1ccccc1)NC(=O)c1ccccc1O)C(=O)N[C@@H](CCCN=C(N)N)C(=O)N[C@@H](Cc1c[nH]c2ccccc12)C(N)=O`, the EC50 in test [2] stood at 5 nM. On to `CC(C)C[C@H](NC(=O)CNC(=O)[C@H](Cc1ccccc1)NC(=O)c1ccccc1N)C(=O)N[C@@H](CCCNC(=N)N)C(=O)N[C@@H](Cc1c[nH]c2ccccc12)C(N)=O` (H-[2Abz]FGLRW-NH2), for which the Activity in test [1] came to 94%. In test [2], the EC50 worked out at 3.1 nM. For the same molecule, in test [3], the Ratio EC50 was 2.8.

Take `CC(C)C[C@H](NC(=O)CNC(=O)[C@H](Cc1ccccc1)NC(=O)c1ccc(N)cc1)C(=O)N[C@@H](CCCNC(=N)N)C(=O)N[C@@H](Cc1c[nH]c2ccccc12)C(N)=O` (H-[4Abz]FGLRW-NH2): the Activity in test [1] stood at 90.4%. As to `CC(C)C[C@H](NC(=O)CNC(=O)[C@H](Cc1ccccc1)NC(=O)c1c(F)c(F)c(F)c(F)c1F)C(=O)N[C@@H](CCCNC(=N)N)C(=O)N[C@@H](Cc1c[nH]c2ccccc12)C(N)=O`, the Activity in test [1] is 0.6%. Moreover, in test [2], the EC50 was more than 100 nM. For the molecule `CC(C)C[C@H](NC(=O)CNC(=O)[C@H](Cc1ccccc1)NC(=O)c1ccc(F)cc1)C(=O)N[C@@H](CCCNC(=N)N)C(=O)N[C@@H](Cc1c[nH]c2ccccc12)C(N)=O`, in test [1], the Activity was 95.6%. Same read-out and setting: in the case of `CC(C)C[C@H](NC(=O)CNC(=O)[C@H](Cc1ccccc1)NC(=O)c1ccc(CNC(=N)N)cc1)C(=O)N[C@@H](CCCNC(=N)N)C(=O)N[C@@H](Cc1c[nH]c2ccccc12)C(N)=O` it was 93.7%. Turning to `CC(C)C[C@H](NC(=O)CNC(=O)[C@H](Cc1ccccc1)NC(=O)c1ccccc1O)C(=O)N[C@@H](CCCNC(=N)N)C(=O)N[C@@H](Cc1c[nH]c2ccccc12)C(N)=O`, the Activity in test [1] stood at 90.1%. In addition, in test [3], the Ratio EC50 is 6.6. Turning to `CC(C)C[C@H](NC(=O)CNC(=O)[C@H](Cc1ccccc1)NC(=O)c1ccc(CO)cc1)C(=O)N[C@@H](CCCN=C(N)N)C(=O)N[C@@H](Cc1c[nH]c2ccccc12)C(N)=O`, the EC50 in test [2] worked out at 3 nM. Take `CC(C)C[C@H](NC(=O)CNC(=O)[C@H](Cc1ccccc1)NC(=O)c1ccc(CN(Cc2ccccc2)Cc2ccccc2)cc1)C(=O)N[C@@H](CCCNC(=N)N)C(=O)N[C@@H](Cc1c[nH]c2ccccc12)C(N)=O`: the Activity in test [1] worked out at 9.3%. As for `CC(C)C[C@H](NC(=O)CNC(=O)[C@H](Cc1ccccc1)NC(=O)c1ccc(CO)cc1)C(=O)N[C@@H](CCCNC(=N)N)C(=O)N[C@@H](Cc1c[nH]c2ccccc12)C(N)=O`, the Activity in test [1] turned out to be 95.4%. Moreover, in test [3], the Ratio EC50 came out at 4.7. Turning to `CC(C)C[C@H](NC(=O)CNC(=O)[C@H](Cc1ccccc1)NC(=O)c1ccc([N+](=O)[O-])cc1)C(=O)N[C@@H](CCCNC(=N)N)C(=O)N[C@@H](Cc1c[nH]c2ccccc12)C(N)=O`, in test [1], the Activity is 94.3%. In test [2], the EC50 came out at 1 nM. The Ratio EC50 in test [3] worked out at 1.5.
